Measurements: ChEMBL document CHEMBL1152218, “New acridone-4-carboxylic acid derivatives as potential inhibitors of hepatitis C virus infection” (Bioorg Med Chem, 2008)
Calls of active or inactive are those of the source. No cut-off for these calls is given here.

Columns and labels:
[1] = Cytotoxicity against human HuH7 cells by XTT assay; assay type: cell-based, Huh-7
Summary of the method: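 Huh-7 cells carrying the HCV replicon were grown with serial dilutions (1 to 200 µM) for 3 days at 37 °C. XTT-PMS staining followed for 3–4 h at 37 °C. Absorbance was read at 450 nm against a 690 nm reference, with cell-free blank wells subtracted. Growth is expressed as percent of 1–2% DMSO controls, and CC50 is the concentration giving 50% growth inhibition.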

[2] = test system: Hepacivirus hominis; assay: Inhibition of HCV NS3 helicase activity in presence of increasing concentration of double stranded DNA substrate at 33 uM
Summary of the method: (§1)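 Fluorometric NS3 helicase assay at 37 °C. Inhibitor was held at a constant concentration while the dsDNA substrate concentration was increased. Activity is expressed as percent of the same reaction with DMSO in place of inhibitor.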

[3] = test system: Hepatitis C virus; assay: Antiviral activity against HCV subtype 1a in Huh7 cells assessed as reduction of viral RNA replication; assay type: functional, organism-based, Hepacivirus hominis; conditions: Huh-7
Summary of the method: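 Subgenomic HCV replicon (luciferase) in Huh-7 cells; compounds at 1 to 200 µM, with at least three experiments and three replicates per concentration. Luminescence is expressed as percent of control wells containing 1–2% DMSO. EC50 is the concentration that reduces luminescence by 50%.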

[4] = Selectivity index, ratio of CC50 for human HuH7 cells to IC50 for HCV subtype 1a; assay type: functional, Huh-7
Summary of the method: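 The ratio CC50/EC50 comes from the XTT cytotoxicity assay and the luciferase replicon assay, both run in replicon-bearing Huh-7 cells.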

[5] = Binding affinity to dsRNA assessed as inhibition of ethidium bromide RNA intercalation at 20 uM by RNA migration retardation assay
[6] = Inhibition of HCV NS3 helicase activity by fluorimetric assay; set-up: species or system Hepacivirus hominis
Summary of the method: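 Direct fluorometric assay of NS3 helicase unwinding, run at 37 °C. IC50 is the inhibitor concentration that reduces helicase activity by 50%.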

[7] = test system: Escherichia phage T7; assay: Inhibition of T7 RNA polymerase activity assessed as blockade of DNA transcription
Summary of the method: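 In vitro transcription with T7 RNA polymerase, using 0.5 µg EcoRI-cut pTZ19R carrying a 341 bp insert as template. The reaction contained 2 mM of each NTP, 1 U/µl RNase inhibitor and 12 U enzyme in 40 mM Tris-HCl pH 7.9, 6 mM MgCl2, 2 mM spermidine, 10 mM NaCl and 10 mM DTT. Incubation was 1 h at 37 °C. Products were run on 1.2% agarose with EtBr, and IC99 was obtained by band densitometry.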

[8] = test system: Nucleic Acid; assay: Binding affinity to HCV con1 dsDNA assessed as inhibition of ethidium bromide DNA intercalation by DNA migration retardation assay; assay type: nucleic-acid assay; conditions: Hepacivirus hominis
[9] = Binding affinity to dsRNA assessed as inhibition of ethidium bromide RNA intercalation by RNA migration retardation assay
[10] = test system: Nucleic Acid; assay: Binding affinity to HCV con1 dsDNA assessed as inhibition of ethidium bromide DNA intercalation at 500 uM by DNA migration retardation assay; assay type: nucleic-acid assay; conditions: Hepacivirus hominis
[11] = test system: Hepacivirus hominis; assay: Inhibition of HCV NS3 helicase activity in presence of increasing concentration of double stranded DNA substrate at 10 uM; summary of the method: as §1
[12] = test system: Hepacivirus hominis; assay: Inhibition of HCV NS3 helicase activity in presence of increasing concentration of double stranded DNA substrate at 5 uM; summary of the method: as §1
[13] = test system: Hepacivirus hominis; assay: Inhibition of HCV NS3 helicase activity in presence of increasing ATP concentration
Summary of the method: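 Fluorometric NS3 helicase assay, run at 37 °C, with IC50 determined at each of three ATP concentrations. Activity is expressed as percent of the same reaction with DMSO in place of inhibitor.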

SMILES	Activity [2]	EC50 [3]	Activity [5]	IC50 [6]	IC99 [7]	Activity [8]	Activity [9]	Activity [10]	Activity [11]	Activity [12]	Activity [13]	CC50 [1]	Ratio CC50/EC50 [4]
Cc1cccnc1NC(=O)c1cccc2c(=O)c3ccccc3[nH]c12	inactive	11.1 µM	Active	20.2 µM	80 µM	Active						39.2 µM	3.5
Cc1ccccc1NC(=O)c1cccc2c(=O)c3ccccc3[nH]c12		19 µM		> 100 µM	80 µM							99.3 µM	5.2
Cc1cccc(NC(=O)c2cccc3c(=O)c4ccccc4[nH]c23)c1		5.6 µM	inactive	> 100 µM	40 µM		inactive					5.5 µM	1
O=C(NCc1ccccn1)c1cccc2c(=O)c3ccccc3[nH]c12		4.3 µM	inactive	> 100 µM	> 100 µM							10.2 µM	2.4
[N-]=[N+]=N[C@]1(CO)O[C@@H](n2ccc(N)nc2=O)[C@H](O)[C@@H]1O [4'-AZIDOCYTIDINE]		1.4 µM											
Cc1ccc(NC(=O)c2cccc3c(=O)c4ccccc4[nH]c23)cc1		> 100 µM	inactive	> 100 µM	10 µM		inactive	inactive				> 100 µM	

More lines, main results first:

Activity [2]	EC50 [3]	Activity [5]	IC50 [6]	IC99 [7]	Activity [8]	Activity [9]	Activity [10]	Activity [11]	Activity [12]	Activity [13]	SMILES	CC50 [1]	Ratio CC50/EC50 [4]
			> 100 µM	> 100 µM							O=C(c1cccc2c(=O)c3ccccc3[nH]c12)N1CCOCC1		
	12.9 µM		> 100 µM	40 µM							O=C(Nc1ccccc1)c1cccc2c(=O)c3ccccc3[nH]c12	90.9 µM	7.1
			> 100 µM	> 100 µM							O=C(NCCCN1CCOCC1)c1cccc2c(=O)c3ccccc3[nH]c12		
			> 100 µM	80 µM							CN(C)CCNC(=O)c1cccc2c(=O)c3ccccc3[nH]c12		
	9 µM	Active	8.9 µM	20 µM	Active			inactive			O=C(Nc1ccncc1)c1cccc2c(=O)c3ccccc3[nH]c12	175 µM	19.4
	10.2 µM	Active	3.8 µM	40 µM	Active				inactive		O=C(Nc1ccccn1)c1cccc2c(=O)c3ccccc3[nH]c12	412 µM	40.5
			> 100 µM	> 100 µM							O=C(c1cccc2c(=O)c3ccccc3[nH]c12)N1CCCCC1		
	6.5 µM		6.2 µM	40 µM					inactive	inactive	Cc1ccnc(NC(=O)c2cccc3c(=O)c4ccccc4[nH]c23)c1	7 µM	1.1
